Results as given in ChEMBL document CHEMBL2046311, “Design, synthesis, and molecular hybrids of caudatin and cinnamic acids as novel anti-hepatitis B virus agents” (Eur J Med Chem, 2012).
pIC50: −log10 of the molar value.

How the values were obtained:
[1] = Cytotoxicity against human HepG2(2.2.15) cells assessed as cell viability at 10 uM after 48 hrs by MTT assay; assay type: cell-based; conditions: hepg2 2.2.15, 48 h
Procedure, shortened: (§1)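 Cell viability measured by MTT under the 10 μM luciferase reporter treatment conditions, at 48 h and 72 h.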

[2] = Selectivity index, ratio of CC50 for human HepG2(2.2.15) cells to IC50 for Hepatitis B virus infected in human HepG2(2.2.15) cells assessed as inhibition of viral DNA replication; assay type: functional
Procedure, shortened: (§2)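 SI calculated as CC50 (MTT, HepG 2.2.15) divided by IC50 for the named read-out (HBV DNA by real-time PCR, or HBeAg or HBsAg secretion by ELISA), in the same cell line.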

[3] = Cytotoxicity against human HepG2(2.2.15) cells assessed as cell viability at 10 uM after 72 hrs by MTT assay; assay type: cell-based; conditions: hepg2 2.2.15, 72 h; procedure, shortened: as §1
Mus musculus [4] = assay: Acute toxicity in Kunming mouse assessed as change in body weight at 50 mg/kg, po administered as single dose measured on day 7 (Rvb =26.3 g); assay type: organism-based; design: dose 50 mg/kg, route oral; conditions: in vivo
Mus musculus [5] = assay: Acute toxicity in Kunming mouse assessed as change in body weight at 250 mg/kg, po administered as single dose measured on day 7 (Rvb =26.3 g); assay type: organism-based; design: dose 250 mg/kg, route oral; conditions: in vivo
Mus musculus [6] = assay: Acute toxicity in Kunming mouse assessed as abnormality at 50 to 1250 mg/kg, po administered as single dose measured up to 14 days; assay type: organism-based; design: dose 50-1250 mg/kg, route oral; conditions: in vivo, 336 h
[7] = Selectivity index, ratio of CC50 for human HepG2(2.2.15) cells to IC50 for Hepatitis B virus infected in human HepG2(2.2.15) cells assessed as inhibition of viral surface antigen secretion; assay type: functional; procedure, shortened: as §2
Nucleic Acid [8] = assay: Increase of enhancer 1 transcriptional activity in HBV infected in human HepG2(2.2.15) cells transfected with pGL3 at 10 uM after 3 days by luciferase reporter gene assay relative to mock-treated control; assay type: cell-based; conditions: Hepatitis B virus
Procedure, shortened: (§3)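 HepG 2 cells transiently transfected by Lipofectamine 2000 with HBV promoter/enhancer firefly luciferase reporters in pGL3, with phRL-CMV Renilla luciferase as internal control. Cells split 24 h after transfection and cultured 3 days, then treated at 10 μM for 3 days. Dual-luciferase read-out in triplicate. Fold activity = treated/mock-treated activity.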

Mus musculus [9] = assay: Acute toxicity in Kunming mouse assessed as change in body weight at 250 mg/kg, po administered as single dose measured on day 14 (Rvb =28.5 g); assay type: organism-based; design: dose 250 mg/kg, route oral; conditions: in vivo
Mus musculus [10] = assay: Acute toxicity in Kunming mouse assessed as change in body weight at 1250 mg/kg, po administered as single dose measured on day 7 (Rvb =26.3 g); assay type: organism-based; design: dose 1250 mg/kg, route oral; conditions: in vivo
Mus musculus [11] = assay: Acute toxicity in po dosed Kunming mouse; assay type: organism-based; conditions: in vivo
[12] = Selectivity index, ratio of CC50 for human HepG2(2.2.15) cells to IC50 for Hepatitis B virus infected in human HepG2(2.2.15) cells assessed as inhibition of viral e antigen secretion; assay type: functional; procedure, shortened: as §2
Mus musculus [13] = assay: Acute toxicity in Kunming mouse assessed as mortality at 1250 mg/kg, po administered as single dose measured up to 14 days; assay type: organism-based; design: dose 1250 mg/kg, route oral; conditions: in vivo, 336 h
Mus musculus [14] = assay: Acute toxicity in Kunming mouse assessed as mortality at 250 mg/kg, po administered as single dose measured up to 14 days; assay type: organism-based; design: dose 250 mg/kg, route oral; conditions: in vivo, 336 h
Mus musculus [15] = assay: Acute toxicity in Kunming mouse assessed as change in body weight at 50 mg/kg, po administered as single dose measured on day 14 (Rvb =28.5 g); assay type: organism-based; design: dose 50 mg/kg, route oral; conditions: in vivo
Mus musculus [16] = assay: Acute toxicity in Kunming mouse assessed as mortality at 50 mg/kg, po administered as single dose measured up to 14 days; assay type: organism-based; design: dose 50 mg/kg, route oral; conditions: in vivo, 336 h
[17] = Cytotoxicity against human HepG2(2.2.15) cells by modified-MTT assay; assay type: cell-based
Procedure, shortened: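 HepG 2.2.15 cells in RPMI-1640 with 10% fetal calf serum at 37 °C, 5% CO2. Compounds in DMSO, final DMSO below 2.5 μL/mL. Viability read by modified MTT method. CC50 is the mean of at least two experiments.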

Hepatitis B virus [18] = assay: Antiviral activity against Hepatitis B virus infected in human HepG2(2.2.15) cells assessed as inhibition of viral surface antigen secretion by ELISA; assay type: functional, organism-based
Procedure, shortened: (§4)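 HepG 2.2.15 cells in RPMI-1640 with 10% fetal calf serum at 37 °C, 5% CO2. Compounds dissolved in DMSO, culture DMSO below 2.5 μL/mL. Secreted HBeAg and HBsAg measured by ELISA. IC50 values are means of at least two experiments.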

Hepatitis B virus [19] = assay: Antiviral activity against Hepatitis B virus infected in human HepG2(2.2.15) cells assessed as inhibition of viral DNA replication by PCR analysis; assay type: functional, organism-based
Procedure, shortened: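 HepG 2.2.15 cells grown in RPMI-1640 with 10% fetal calf serum, […] and penicillin/streptomycin at 37 °C, 5% CO2. Compounds added in DMSO, kept below 2.5 μL/mL. HBV DNA quantified by SYBR Green real-time PCR with HBV-specific primers spanning 541–591 bp. IC50 values are means of at least two experiments.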

Hepatitis B virus [20] = assay: Antiviral activity against Hepatitis B virus infected in human HepG2(2.2.15) cells assessed as inhibition of viral e antigen secretion by ELISA; assay type: functional, organism-based; procedure, shortened: as §4
Mus musculus [21] = assay: Acute toxicity in Kunming mouse assessed as change in body weight at 1250 mg/kg, po administered as single dose measured on day 14 (Rvb =28.5 g); assay type: organism-based; design: dose 1250 mg/kg, route oral; conditions: in vivo
Nucleic Acid [22] = assay: Inhibition of X promoter transcriptional activity in HBV infected in human HepG2(2.2.15) cells transfected with pGL3 at 10 uM after 3 days by luciferase reporter gene assay relative to mock-treated control; assay type: cell-based; conditions: Hepatitis B virus; procedure, shortened: as §3

For COc1cc(/C=C/C(=O)O[C@H]2CC[C@@]3(C)C(=CC[C@]4(O)[C@@H]3C[C@@H](OC(=O)/C=C(\C)C(C)C)[C@@]3(C)[C@]4(O)CC[C@@]3(O)C(C)=O)C2)cc(OC)c1OC, the Activity [1] was 97.4%, the “Ratio CC50/IC50” value [2] was over 746.6 and the Activity [3] was 85.6%. For the same compound, the Activity (Mus musculus [4]) was 26.7%, the Activity (Mus musculus [5]) was 27.3% and the Activity (Mus musculus [6]) was “Non-toxic”. The “Ratio CC50/IC50” value [7] was over 330, the fold change (FC) (Nucleic Acid [8]) was 9.4 and the Activity (Mus musculus [9]) was 29.8%. The Activity (Mus musculus [10]) was 26.5%, the LD50 (Mus musculus [11]) was 1250 mg/kg and the “Ratio CC50/IC50” value [12] was over 330. For the same compound, the Activity (Mus musculus [13]) was “Non-toxic”, the Activity (Mus musculus [14]) was “Non-toxic” and the Activity (Mus musculus [15]) was 28.9%. For the same compound, the Activity (Mus musculus [16]) was “Non-toxic”, the CC50 [17] was over 1820 µM and the pIC50 (Hepatitis B virus [18]) was 5.26. It also gave a pIC50 (Hepatitis B virus [19]) of 5.61, a pIC50 (Hepatitis B virus [20]) of 5.26 and an Activity (Mus musculus [21]) of 28.8%. It also gave a fold change (FC) (Nucleic Acid [22]) of 5.6.

In the case of COc1ccc(/C=C/C(=O)O[C@H]2CC[C@@]3(C)C(=CC[C@]4(O)[C@@H]3C[C@@H](OC(=O)/C=C(\C)C(C)C)[C@@]3(C)[C@]4(O)CC[C@@]3(O)C(C)=O)C2)cc1, the “Ratio CC50/IC50” value [2] was over 127.1, the “Ratio CC50/IC50” value [7] was over 12.9 and the “Ratio CC50/IC50” value [12] was over 2.4. For the same compound, the CC50 [17] was over 1380 µM, the pIC50 (Hepatitis B virus [18]) was 3.97 and the pIC50 (Hepatitis B virus [19]) was 4.96. It also gave a pIC50 (Hepatitis B virus [20]) of 3.25.
